Rows were chosen to be rich in hits. Some 4.4% of all compounds tested hit in one or more screens of this group.
EBI2 antag: antagonists of human EBI2 receptor; AID 651636; EBI2 beta-arrestin recruitment, luminescence, 7a,25-OHC stimulated; inhibition, % at 5 µM; 360,000 compounds, 0.81% hits; in the data active means inhibition above about 38%;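 further: enzyme fragment complementation signal reports receptor beta-arrestin coupling in cells; 0% = agonist plus DMSO wells and 100% = wells without agonist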
Target sequence (P32249 whole entry, looked up, the tested form may be a part): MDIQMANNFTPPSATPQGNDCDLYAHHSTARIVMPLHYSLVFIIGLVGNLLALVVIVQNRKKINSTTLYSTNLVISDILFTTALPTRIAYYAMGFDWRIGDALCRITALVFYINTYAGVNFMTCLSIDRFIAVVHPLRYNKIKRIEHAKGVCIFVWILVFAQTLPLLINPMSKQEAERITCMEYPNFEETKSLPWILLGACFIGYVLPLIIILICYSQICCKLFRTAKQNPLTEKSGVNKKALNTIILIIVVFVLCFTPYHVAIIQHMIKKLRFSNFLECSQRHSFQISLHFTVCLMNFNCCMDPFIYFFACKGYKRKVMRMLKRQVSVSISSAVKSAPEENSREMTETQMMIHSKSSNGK
SENP1 inh: inhibitors of human SENP1 SUMO protease catalytic domain; recombinant SENP1 catalytic domain, CyPet-SUMO1-YPet FRET cleavage; inhibition, % at 10 µM; 360,000 compounds, 0.21% hits;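 active means inhibition at least 30% at 10 µM, raw YFP signal under a set limit, fluorescence ratio 0.5 to 1.5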;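 further: 0% = enzyme with DMSO and 100% = no enzyme wells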
Target sequence (Q9P0U3 419-644 limits assumed): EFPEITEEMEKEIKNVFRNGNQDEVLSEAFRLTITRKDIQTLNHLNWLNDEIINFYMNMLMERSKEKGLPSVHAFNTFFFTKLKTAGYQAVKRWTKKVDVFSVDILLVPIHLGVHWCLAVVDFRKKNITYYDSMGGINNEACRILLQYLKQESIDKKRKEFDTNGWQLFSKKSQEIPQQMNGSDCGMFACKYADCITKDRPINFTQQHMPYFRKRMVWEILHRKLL
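material = recombinant human SENP1 catalytic domain, His6-tagged | quantity = 20 pM enzyme | reagent = 25 nM SUMO1 FRET substrate | compound dosing = 10 µM single point, 0.5% DMSO | timing = 50 min enzyme reaction, room temperature, light-protected | detection = FRET, CFP and YFP emission | control set = no-enzyme low, enzyme-DMSO high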
MPTP block: inhibitors of mitochondrial permeability transition pore. inhibition, % at 10 µM. AID 602449. 360,000 compounds, 1.4% hits. isolated mouse mitochondria, Ca2+ swelling absorbance, 30 min;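 active means inhibition of 50% or more, scaled per plate between neutral and stimulator controls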;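 further: 0% = DMSO wells given calcium and 100% = 1 mM EGTA wells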
NR3A LBD binder: modulators (binders) of human NR3A ligand-binding domain | 340,000 compounds, 2.5% hits | Tm shift relative to glycine control, % at 25 µM | NR3A LBD differential scanning fluorimetry, Tm shift; 0% = protein alone, 100% = glycine-bound protein | AID 1259313;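 active means melting temperature shift of at least 10% of the positive control shift, at one fixed dose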
* marks the source's active call; other numbers are inactive results; x = no result shown.

SMILES	EBI2 antag	SENP1 inh	MPTP block	NR3A LBD binder
CCCc1cc(C(=O)Nc2cc(OC)ccc2OC)cs1	10.7	1.0	-0.8	1.7
COc1ccccc1N(C)S(=O)(=O)c1ccc(Cl)c(C(=O)OCc2c(C)noc2C)c1	25.0	1.5	2.0	-2.2
NC(=O)c1sc2nc(-c3cccnc3)ccc2c1N	0.4	34.0	1.3	0.0
C[C@H](CO)N1C[C@H](C)[C@H](CN(C)Cc2cncnc2)Oc2cc(Br)ccc2S1(=O)=O	-8.1	2.3	-3.1	x
O=C(N/N=C/c1c(Cl)cccc1Cl)C(=O)NC1CC1	-0.3	0.4	0.3	10.3*
COC(=O)c1cnn(-c2ccc(C)c(C)c2)c1-n1cccc1	9.6	-3.9	0.2	11.1*
COc1cccc(/C=N/NC(=O)c2nnn(-c3nonc3N)c2CN(C)c2ccccc2)c1	-18.7	2.4	-0.9	19.5*
COc1ccc(/C=C/C(=O)Nc2cccc(C(C)=O)c2)cc1	22.7	1.4	1.5	-8.2
Cc1ccc(F)cc1NC(=O)/C=C/c1ccc(S(=O)(=O)N2CCOCC2)cc1	2.1	1.8	-0.2	15.2*
O=[N+]([O-])c1ccc(N2CCN(S(=O)(=O)c3cnc[nH]3)CC2)cc1	-2.8	2.4	-1.0	10.5*
COC(=O)C1C(=O)OC(C)(C)C1C(C)C(=O)c1ccccc1 (stereo unspecified)	-2.4	2.7	1.2	-1.4
Nc1ncnc2c1ncn2[C@@H]1O[C@H](CNC(=O)[C@@H](N)C2CCCCC2)[C@@H](O)[C@H]1O	-13.0	0.5	0.3	15.4*
O=C1/C(=C/c2ccc(Br)cc2)Oc2cc(O)ccc21	-25.3	-21.8	32.1	15.9*
CC(=O)Nc1ccc(Nc2nc(-c3ccccc3)nc3ccccc23)cc1	-7.0	-1.7	1.6	11.6*
CC1(C)Cc2c(C#N)c(SCCC#N)nc(N3CCOCC3)c2CO1	9.9	-0.5	1.4	1.4
COc1ccc(-c2csc(/C(C#N)=C\c3ccc(OC)c([N+](=O)[O-])c3)n2)cc1	-5.3	-24.6	1.0	32.6*
C[C@H](N)C(=O)NC[C@H]1O[C@@H](n2cnc3c(N)ncnc32)[C@H](O)[C@@H]1O	-9.8	0.2	-0.1	3.1
COc1cc(NS(=O)(=O)c2ccc(Nc3nc(-c4cccc([N+](=O)[O-])c4)cs3)cc2)nc(OC)n1	-14.8	2.5	-0.3	28.9*
CC(=O)Nc1ccc(S(=O)(=O)N[C@@H](C)C(=O)OCC(=O)c2ccc[nH]2)cc1	-8.2	-0.8	-2.5	2.4
Cc1ccc(CN2C(=O)C(F)(F)Oc3ccc(C)cc32)cc1	9.0	0.4	-1.2	x
CC(=O)Nc1cccc(NC(=O)c2cc(Cl)ccc2Cl)c1	-20.2	3.2	-1.4	-0.4
Cc1c(C2Nc3ccccc3C(=O)N2O)cnn1C (stereo unspecified)	-11.4	1.4	2.1	611.1*
COCC1CCCCN1C(=O)c1cccc(OC2CCN(S(C)(=O)=O)CC2)c1 (stereo unspecified)	-1.3	2.1	-1.3	-1.4
COc1cccc(C(=O)COC(=O)CCCC(=O)NC2CCCCC2)c1	0.6	2.2	0.9	3.5
COCCNc1nc(NCc2cccc(OC)c2OC)c2sccc2n1	-2.1	0.9	0.8	x
SMILES	EBI2 antag	SENP1 inh	MPTP block	NR3A LBD binder
O=C(CCl)Nc1cc2[nH]c(=O)[nH]c2cc1Br	-11.8	1.4	-1.0	-0.6
CCOC(=O)c1ccc(NC(=S)Nc2ccc(Br)cc2N)cc1	-5.3	-0.5	10.1	22.6*
CCOC(=O)c1cccc(NC(=O)CCc2nc(-c3ccc(C)cc3)no2)c1	11.4	2.0	2.6	-9.6
CCn1cc(C(=O)NC(C)C)c(=O)c2cc(F)c(N3CCN(C(=O)c4ccco4)CC3)cc21	6.1	0.2	0.2	11.9*
Cc1[nH]n(-c2c(Cl)cc(Cl)cc2Cl)c(=O)c1C=Nc1ccc(S(=O)(=O)N2CCOCC2)cc1	-1.6	0.4	1.9	11.5*
COc1cc(C(=O)Nc2ccc(-c3nc4cc(C)ccc4o3)c(O)c2)cc(OC)c1OC	-0.9	1.6	8.9	35.4*
COc1ccc(CC(=O)N/N=C/c2cccs2)cc1OC	0.9	3.1	0.6	1.7
CCCOC(=O)c1ccc(NC(=O)/C=C/c2cccs2)cc1	17.9	1.5	19.2	28.2*
Cc1occc1C(=O)N/N=C/c1ccc(OCc2ccccc2)cc1	-6.2	2.7	-2.2	34.6*
COc1ccccc1C(=O)NCC(=O)N=Nc1c(O)n(C(C)C)c2ccccc12	11.2	1.4	-0.4	254.7*
CCOc1ccc(/C=N/NC(=O)c2cc3ccccc3cc2OC)cc1	11.5	-1.0	-1.8	24.2*
O=C(CCC1CCCN(C(=O)CCN2CCCCC2=O)C1)NCc1ccccc1F (stereo unspecified)	-0.5	2.3	-1.3	-1.0
S=C(NCc1ccc2c(c1)OCO2)Nc1ccc(-c2nc3ccccc3[nH]2)cc1	6.7	-1.3	2.6	26.4*
Cc1ccc(-c2csc(NC(=O)/C=C/c3cccs3)n2)cc1C	10.2	0.8	-0.5	19.2*
O=C(NC(Cc1c[nH]c2ccccc12)C(=O)Nc1ccc(OC(F)(F)F)cc1)c1cccs1 (stereo unspecified)	10.6	0.0	14.3	32.8*
COc1ccc(C(=O)C(=NN)c2ccccc2)cc1	-1.4	1.9	-1.2	x
Nc1c(C(=O)Nc2ccccc2F)sc2nc(-c3cccnc3)ccc12	4.4	-40.4	2.2	14.6*
CCn1c2ccccc2c2cc(NC(=O)c3cccc([N+](=O)[O-])c3)ccc21	11.9	11.8	3.4	16.5*
O=C(c1ccc(C#CC2(O)CCCCC2)cc1)N1CCN(Cc2ccccc2)CC1	-8.5	2.7	-3.6	5.6
COc1ccc(/C=C/C(=O)Nc2ccc(S(=O)(=O)N3CCOCC3)cc2)c(OC)c1	16.9	2.8	-1.2	25.0*
O=C(CCC(=O)N1CCN(c2ccccc2F)CC1)c1ccc(F)cc1	-2.6	-1.3	0.0	-0.9
COc1ccc(-c2c(C)c3cc(O)ccc3oc2=O)cc1OC	-18.1	1.0	-1.9	41.6*
O=C(CSc1nc2ccccc2[nH]1)NC1CCCc2ccccc21 (stereo unspecified)	2.3	2.7	0.4	-3.9
COc1cccc(/C=C2\N=C(SC)SC2=O)c1OC	-7.2	3.8	1.5	3.7
O=C(C1CCN(c2nnc(N3CCCC3=O)s2)CC1)N1CCN(c2cccc(C(F)(F)F)c2)CC1	-3.4	0.5	-0.4	16.9*
SMILES	EBI2 antag	SENP1 inh	MPTP block	NR3A LBD binder
O=C(/C=C/c1cccs1)c1ccc(N2CCOCC2)cc1	45.0*	14.1	-0.4	2.1
CCc1ccccc1NS(=O)(=O)c1ccc2[nH]cc(C(=O)NC3CCCC3)c(=O)c2c1	13.4	-19.3	-16.2	11.3*
Cn1cccc1C(=O)OCC(=O)Nc1ccc2c(c1)OCCO2	-0.6	-1.0	-0.4	0.4
Cc1ccccc1C(=O)Nc1ccc(S(=O)(=O)N2CC(C)OC(C)C2)cc1 (stereo unspecified)	-2.6	1.8	0.0	1.3
Cc1ccc(S(=O)(=O)c2nc(NN(C)C)sc2Cl)cc1	-9.9	2.4	14.3	-0.3
CC(C)OCC1CC(CC(=O)Nc2ccc([N+](=O)[O-])cc2)C(=O)O1 (stereo unspecified)	-0.1	2.5	1.3	17.6*
Cc1ccc2c(c1)C(=O)CC(c1ccc3c(c1)OCCO3)O2 (stereo unspecified)	-2.4	1.2	0.3	0.9

Compound activity (PubChem BioAssay)
